Experimental data: ChEMBL document CHEMBL4024784, “Structure-Based Design, Synthesis, and In Vivo Antinociceptive Effects of Selective A1 Adenosine Receptor Agonists” (J Med Chem, 2018)
The source made the active and inactive calls. No cut-off for these calls is given here.

Assays:
[1] = target: T1, Adenosine receptor A2b (Homo sapiens, UniProt P29275); experiment: Agonist activity at recombinant human adenosine A2B receptor expressed in CHO cell membranes assessed as stimulation of adenylyl cyclase activity in presence of […]; type: functional, cell-based
T1 sequence (P29275 whole entry): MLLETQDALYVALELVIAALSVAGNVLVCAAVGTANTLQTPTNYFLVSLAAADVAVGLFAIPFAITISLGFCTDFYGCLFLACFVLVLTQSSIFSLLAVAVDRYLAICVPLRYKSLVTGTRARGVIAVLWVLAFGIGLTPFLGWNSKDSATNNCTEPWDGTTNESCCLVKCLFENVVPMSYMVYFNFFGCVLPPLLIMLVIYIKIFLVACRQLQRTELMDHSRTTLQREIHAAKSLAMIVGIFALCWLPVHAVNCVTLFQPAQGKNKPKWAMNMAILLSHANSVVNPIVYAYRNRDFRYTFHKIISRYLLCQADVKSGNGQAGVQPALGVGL
Outline: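 A2B potency from stimulation of adenylyl cyclase in crude CHO membranes (single high-speed centrifugation, resuspended in 50 mM Tris/HCl pH 7.4, used immediately); EC50 derived. Where only partial agonism was seen, efficacy was compared to 100 µM NECA as full agonist. Geometric means, 95% CI, duplicates, n ≥ 3.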

[2] = species on record: Homo sapiens; experiment: Selectivity ratio of Ki for recombinant human adenosine A2A receptor to Ki for recombinant human adenosine A1 receptor
Outline: (§1)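 Ratios computed from Ki values obtained by competition binding in human receptor-transfected CHO membranes: [3H]CCPA 1 nM (A1), [3H]NECA 10 nM (A2A), [3H]HEMADO 1 nM (A3).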

[3] = target: Adenosine receptors; A1 & A3 (Homo sapiens) (UniProt P30542+P0DMS8); experiment: Selectivity ratio of Ki for recombinant human adenosine A3 receptor to Ki for recombinant human adenosine A1 receptor; outline: as §1
[4] = target: T2, Adenosine receptor A1 (Homo sapiens) (UniProt P30542); experiment: Agonist activity at recombinant human adenosine A1 receptor expressed in CHO cell membranes assessed as inhibition of forskolin-stimulated adenylyl cyclase activity in presence of […] relative to CCPA
T2 sequence (whole entry): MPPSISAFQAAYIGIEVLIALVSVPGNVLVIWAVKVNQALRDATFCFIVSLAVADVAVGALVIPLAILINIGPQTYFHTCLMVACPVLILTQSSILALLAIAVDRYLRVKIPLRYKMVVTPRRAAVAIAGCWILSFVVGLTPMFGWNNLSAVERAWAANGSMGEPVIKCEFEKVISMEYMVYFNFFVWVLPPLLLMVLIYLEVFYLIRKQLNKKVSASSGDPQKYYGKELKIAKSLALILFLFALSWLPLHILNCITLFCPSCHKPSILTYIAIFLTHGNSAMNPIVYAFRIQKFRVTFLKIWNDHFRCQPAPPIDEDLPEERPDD

[5] = target: T3, Adenosine receptor A1 (Homo sapiens, UniProt P30542); experiment: Displacement of [3H]CCPA from recombinant human adenosine A1 receptor expressed in CHO cell membranes after 3 hrs
T3 sequence (P30542 whole entry): T2 sequence (whole entry)
Outline: (§2)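 Competition binding on CHO membranes stably expressing the human subtype (two-step 1,000 x g then 100,000 x g centrifugation, stored -80°C). Radioligands: 1 nM [3H]CCPA (A1), 10 nM [3H]NECA (A2A), 1 nM [3H]HEMADO (A3). Nonspecific binding: 1 mM theophylline (A1) or 100 µM R-PIA (A2A, A3). Ki from competition curves; geometric means with 95% CI, duplicates, n ≥ 3.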

[6] = target: T4, Adenosine receptor A3 (Homo sapiens, UniProt P0DMS8); experiment: Displacement of [3H]HEMADO from recombinant human adenosine A3 receptor expressed in CHO cell membranes after 3 hrs; outline: as §2
T4 sequence (P0DMS8 whole entry): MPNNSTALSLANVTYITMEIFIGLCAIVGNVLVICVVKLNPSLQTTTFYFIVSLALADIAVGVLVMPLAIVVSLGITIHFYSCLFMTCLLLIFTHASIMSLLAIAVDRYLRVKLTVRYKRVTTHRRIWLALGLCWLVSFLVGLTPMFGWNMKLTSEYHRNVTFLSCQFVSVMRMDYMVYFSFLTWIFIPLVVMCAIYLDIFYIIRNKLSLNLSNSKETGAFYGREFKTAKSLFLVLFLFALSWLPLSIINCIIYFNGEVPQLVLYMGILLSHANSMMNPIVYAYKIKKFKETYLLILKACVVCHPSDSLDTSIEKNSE

[7] = target: T3, Adenosine receptor A1; experiment: Agonist activity at recombinant human adenosine A1 receptor expressed in CHO cell membranes assessed as inhibition of forskolin-stimulated adenylyl cyclase activity in presence of […]
[8] = test system: Mus musculus; experiment: Antinociceptive activity in ip dosed C57BL/6 mouse assessed as reduction in prolonged phase of tonic pain administered 10 mins prior to formalin challenge measured after 60 mins; type: functional, organism-based
Outline: (§3)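 Adult male C57BL/6 mice (25-30 g), acclimatized 30 min in test chamber. Compound or vehicle (10% DMSO in 0.9% NaCl) given i.p. 10 min before 30 µL 1.25% formalin s.c. into dorsal hind paw; DPCPX 1 mg/kg i.p. where co-given. Blinded observers recorded paw lifting/licking time every 5 min for 60 min; early phase 0-7 min, late phase 15-60 min. 8-10 mice/group, mean ± SEM.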

[9] = target: Adenosine receptor A2a (Homo sapiens, UniProt P29274); experiment: Displacement of [3H]NECA from recombinant human adenosine A2A receptor expressed in CHO cell membranes after 3 hrs; outline: as §2
Adenosine receptor A2a, sequence (P29274 whole entry): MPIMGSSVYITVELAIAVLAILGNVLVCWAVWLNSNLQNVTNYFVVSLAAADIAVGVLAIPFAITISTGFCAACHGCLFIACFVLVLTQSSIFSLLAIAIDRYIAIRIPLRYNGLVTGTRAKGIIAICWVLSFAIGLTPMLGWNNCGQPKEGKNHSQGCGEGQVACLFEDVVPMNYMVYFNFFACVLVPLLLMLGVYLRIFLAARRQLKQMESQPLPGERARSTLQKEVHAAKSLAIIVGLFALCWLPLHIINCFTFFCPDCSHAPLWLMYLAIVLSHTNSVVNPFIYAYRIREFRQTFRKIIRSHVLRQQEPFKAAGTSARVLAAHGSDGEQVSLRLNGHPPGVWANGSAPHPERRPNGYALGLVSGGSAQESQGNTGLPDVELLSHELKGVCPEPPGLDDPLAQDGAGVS

[10] = target: T4, Adenosine receptor A3; experiment: Antagonist activity at recombinant human adenosine A3 receptor expressed in CHO cell membranes assessed as inhibition of forskolin-stimulated adenylyl cyclase in presence of […]; type: functional, cell-based
Outline: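 hA3-CHO membranes (one high-speed spin, 50 mM Tris/HCl pH 7.4, used fresh) tested for reversal of NECA-induced inhibition of forskolin-stimulated adenylyl cyclase. NECA served as reference agonist. Points in duplicate, at least 3 independent experiments.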

[11] = test system: Mus musculus; experiment: Antinociceptive activity in C57BL/6 mouse assessed as reduction in prolonged phase of tonic pain at 4 mg/kg, ip administered 10 mins prior to formalin challenge measured after 60 mins; type: functional, organism-based; outline: as §3
[12] = test system: Mus musculus; experiment: Antinociceptive activity in C57BL/6 mouse assessed as reduction in prolonged phase of tonic pain at 4 mg/kg, ip administered 10 mins prior to formalin challenge measured after 60 mins in presence of A1AR antagonist DPCPX; type: functional, organism-based; outline: as §3
[13] = test system: Mus musculus; experiment: Antinociceptive activity in C57BL/6 mouse assessed as reduction in early phase of tonic pain at 4 mg/kg, ip administered 10 mins prior to formalin challenge measured after 7 mins in presence of A1AR antagonist DPCPX; type: functional, organism-based; outline: as §3
[14] = test system: Mus musculus; experiment: Antinociceptive activity in C57BL/6 mouse assessed as reduction in early phase of tonic pain at 4 mg/kg, ip administered 10 mins prior to formalin challenge measured after 7 mins; type: functional, organism-based; outline: as §3
[15] = test system: Mus musculus; experiment: Antinociceptive activity in C57BL/6 mouse assessed as reduction in early phase of tonic pain at 2 mg/kg, ip administered 10 mins prior to formalin challenge measured after 7 mins; type: functional, organism-based; outline: as §3
[16] = test system: Mus musculus; experiment: Antinociceptive activity in C57BL/6 mouse assessed as reduction in prolonged phase of tonic pain at 2 mg/kg, ip administered 10 mins prior to formalin challenge measured after 60 mins in presence of A1AR antagonist DPCPX; type: functional, organism-based; outline: as §3

Row | Structure (SMILES) | EC50 [1] [µM] | Ratio Ki [2] | Ratio Ki [3] | Efficacy [4] [%] | Ki [5] [µM] | Ki [6] [µM] | EC50 [7] [µM] | Ki [9] [µM] | IC50 [10] [µM] | Activity [8] | Activity [11] | Activity [12] | Activity [13] | Activity [14] | Activity [15] | Activity [16]
1 | O[C@@H]1[C@H](O)[C@@H](CCl)O[C@H]1n1cnc2c(Nc3ccc(Cl)cc3F)nc(Cl)nc21 | > 60 | 175 | 21 | – | 0.0112 | 0.232 | – | 1.96 | – | – | – | – | – | – | – | –
2 | Cc1cc(C)n(C[C@H]2O[C@@H](n3cnc4c(N[C@@H]5CCOC5)ncnc43)[C@H](O)[C@@H]2O)n1 | > 60 | 58 | 11 | – | 0.491 | 5.28 | – | 28.6 | – | – | – | – | – | – | – | –
3 | Cc1cc(C)n(C[C@H]2O[C@@H](n3cnc4c(NC5CCCC5)ncnc43)[C@H](O)[C@@H]2O)n1 | > 60 | 126 | 49 | – | 0.115 | 5.64 | – | 14.5 | – | – | – | – | – | – | – | –
4 | Cc1cc(C)n(C[C@H]2O[C@@H](n3cnc4c(Nc5ccc(Cl)cc5F)nc(Cl)nc43)[C@H](O)[C@@H]2O)n1 | > 60 | > 719 | 1 | > 90 | 0.139 | 0.139 | 5.57 | > 100 | 0.701 | – | – | – | – | – | – | –
5 | Cc1cc(C)n(C[C@H]2O[C@@H](n3cnc4c(N[C@@H]5CCOC5)nc(Cl)nc43)[C@H](O)[C@@H]2O)n1 | > 60 | 27 | 2.3 | – | 0.438 | 0.996 | – | 11.9 | – | – | – | – | – | – | – | –
6 | Cc1cc(C)n(C[C@H]2O[C@@H](n3cnc4c(Nc5ccc(Cl)cc5F)ncnc43)[C@H](O)[C@@H]2O)n1 | > 60 | 43 | 17 | – | 0.158 | 2.73 | – | 6.83 | – | – | – | – | – | – | – | –

Now from value to molecule, other results behind:

Row | EC50 [1] [µM] | Ratio Ki [2] | Ratio Ki [3] | Efficacy [4] [%] | Ki [5] [µM] | Ki [6] [µM] | EC50 [7] [µM] | Ki [9] [µM] | IC50 [10] [µM] | Structure (SMILES) | Activity [8] | Activity [11] | Activity [12] | Activity [13] | Activity [14] | Activity [15] | Activity [16]
7 | > 30 | 2170 | 333 | > 90 | 0.00435 | 1.45 | 0.134 | 9.43 | – | Cc1cc(C)n(C[C@H]2O[C@@H](n3cnc4c(NC5CC6CCC5C6)nc(Cl)nc43)[C@H](O)[C@@H]2O)n1 (mixture of isomers) | Dose-dependent effect | – | – | – | – | – | –
8 | > 30 | 765 | 213 | – | 0.0256 | 5.45 | – | 19.6 | – | Cc1cc(C)n(C[C@H]2O[C@@H](n3cnc4c(NC5CC6CCC5C6)ncnc43)[C@H](O)[C@@H]2O)n1 (mixture of isomers) | – | – | – | – | – | – | –
9 | > 30 | 548 | 18 | > 90 | 0.0186 | 0.343 | 0.541 | 10.2 | 1.91 | Cc1cc(C)n(C[C@H]2O[C@@H](n3cnc4c(NC5CCCC5)nc(Cl)nc43)[C@H](O)[C@@H]2O)n1 | – | – | – | – | – | – | –
10 | 3.74 | 727 | 73 | > 90 | 0.00187 | 0.136 | 0.056 | 1.36 | 4.14 | O[C@@H]1[C@H](O)[C@@H](CCl)O[C@H]1n1cnc2c(Nc3ccc(Cl)cc3F)ncnc21 | – | – | – | – | – | – | –
11 | 12.8 | 5500 | 635 | > 90 | 0.00189 | 1.2 | 0.14 | 10.4 | – | O[C@@H]1[C@H](O)[C@@H](CCl)O[C@H]1n1cnc2c(N[C@@H]3CCOC3)ncnc21 | – | Active | inactive | inactive | Active | Active | –
12 | 20 | 2480 | 314 | > 90 | 0.0035 | 1.1 | 0.0542 | 8.68 | – | O[C@@H]1[C@H](O)[C@@H](CCl)O[C@H]1n1cnc2c(N[C@@H]3CCOC3)nc(Cl)nc21 | Dose-dependent effect | – | – | – | – | – | inactive
